Data set [1] relates to Mus musculus. The data set can be described thus: Anti convulsant activity administered intra peritoneally to mouse for subcutaneous metrazol test at 0.5 h with dose of 300 mg/kg; 0/1= No of animals protected /No of animals tested. The class given is functional.
A short description of data set [2]: Anti convulsant activity administered intra peritoneally to mouse for toxicity at 0.5 hr with dose of 100 mg/kg; 1/8= No of animals exhibiting toxicity /No of animals tested. The class given is organism-based. More on the design: dose 100 mg/kg. The note with it: in vivo, ip.
In data set [3] the test system is Mus musculus. As to the kind of experiment: Anti convulsant activity administered intra peritoneally to mouse at maximal electroshock test at 0.5 hr after the drug administered with dose of 100 mg/kg; 0/3= No of animals protected /No of animals tested. The class given is functional.
A short description of data set [4]: Anti convulsant activity administered intra peritoneally to mouse for toxicity at 4 hr with dose of 100 mg/kg; 0/4= No of animals exhibiting toxicity /No of animals tested. The following applies: in vivo, ip. More on the design: dose 100 mg/kg. The class given is organism-based.
Data set [5] has as its system Rattus norvegicus. As to the kind of experiment: Anticonvulsant activity after oral administration of 100 mg/kg dose after 2 hr in rats; + means 25% of the animals protected. It is filed as functional, organism-based. Also on record: dose 100 mg/kg. The method in brief:
(§1)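 Oral dosing of rats at a single dose, compound dissolved or suspended in 0.5% methylcellulose. Protection in the MES or scMet test checked 15 min, 30 min, 1 h, 2 h and 4 h after dosing. Scored as 25/50/75/100% of animals protected (+ to ++++), – for none.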

In data set [6] the test system is Mus musculus. The data set can be described thus: Anti convulsant activity administered intra peritoneally to mouse for subcutaneous metrazol test at 4 hr after the drug administered with dose of 30 mg/kg; 0/1= No of animals protected /No of animals tested. The class given is functional. The following applies: route intraperitoneal.
Data set [7] can be described thus: Anti convulsant activity administered intra peritoneally to mouse for toxicity at 0.5 hr with dose of 300 mg/kg; 4/4= No of animals exhibiting toxicity /No of animals tested. The class given is organism-based. More on the design: dose 300 mg/kg. The following applies: in vivo, ip.
For data set [8], the system named is Rattus norvegicus. As to the kind of experiment: Anticonvulsant activity after oral administration of 100 mg/kg dose after 1 hr in rats; + means 25% of the animals protected. The class given is functional, organism-based. Also on record: dose 100 mg/kg. The method in brief: as §1
The test system of data set [9] is Mus musculus. The data set can be described thus: Anti convulsant activity administered intra peritoneally to mouse at maximal electroshock test at 0.5 hr after the drug administered with dose of 300 mg/kg; 1/1= No of animals protected /No of animals tested. It is filed as functional.
For data set [10], the system named is Mus musculus. As to the kind of experiment: Anti convulsant activity administered intra peritoneally to mouse at maximal electroshock test at 0.5 h after the drug administered with dose of 30 mg/kg; 0/1= No of animals protected /No of animals tested. The class given is functional.
A short description of data set [11]: Anti convulsant activity administered intra peritoneally to mouse for toxicity at 4 hr with dose of 30 mg/kg; 0/2= No of animals exhibiting toxicity /No of animals tested. Also on record: dose 30 mg/kg. It is filed as organism-based. The following applies: in vivo, ip.
Data set [12] has as its system Mus musculus. The data set can be described thus: Anti convulsant activity administered intra peritoneally to mouse for subcutaneous metrazol test at 4 hr with dose of 300 mg/kg; 0/1= No of animals protected /No of animals tested. It is filed as functional.
Data set [13] can be described thus: Anti convulsant activity administered intra peritoneally to mouse for toxicity at 0.5 hr with dose of 30 mg/kg; 0/4= No of animals exhibiting toxicity /No of animals tested. It is filed as organism-based. Also on record: dose 30 mg/kg. The following applies: in vivo, ip.
The subject of data set [14] is Mus musculus. As to the kind of experiment: Anti convulsant activity administered intra peritoneally to mouse at maximal electroshock test at 4 hr after the drug administered with dose of 30 mg/kg; 0/1= No of animals protected /No of animals tested. It is filed as functional.
Data set [15] relates to Mus musculus. As to the kind of experiment: Anti convulsant activity administered intra peritoneally to mouse for subcutaneous metrazol test at 0.5 hr with dose of 100 mg/kg; 0/1= No of animals protected /No of animals tested. The class given is functional.
Data set [16] concerns Mus musculus. The data set can be described thus: Anti convulsant activity administered intra peritoneally to mouse at maximal electroshock test at 4 hr after the drug administered with dose of 300 mg/kg; 1/1= No of animals protected /No of animals tested. It is filed as functional.
Data set [17] deals with Rattus norvegicus. The data set can be described thus: Anticonvulsant activity after oral administration of 50 mg/kg dose after 15 min in rats; ++ means 50% of the animal protected. The class given is functional, organism-based. Also on record: dose 50 mg/kg. The method in brief:
as §1

Data set [18] deals with Mus musculus. The data set can be described thus: Anti convulsant activity administered intra peritoneally to mouse for subcutaneous metrazol test at 4 hr after the drug administered with dose of 100 mg/kg; 0/1= No of animals protected /No of animals tested. The class given is functional.
Data set [19] has as its system Mus musculus. As to the kind of experiment: Anti convulsant activity administered intra peritoneally to mouse for subcutaneous metrazol test at 0.5 hr with dose of 30 mg/kg; 0/1= No of animals protected /No of animals tested. The class given is functional.
Data set [20] relates to Rattus norvegicus. The data set can be described thus: Anticonvulsant activity after oral administration of 50 mg/kg dose after 30 min in rats; + means 25% of the animal protected. Also on record: dose 50 mg/kg. It is filed as functional, organism-based. The method in brief:
as §1

Data set [21] in a line: Anti convulsant activity administered intra peritoneally to mouse for toxicity at 4 hr with dose of 300 mg/kg; 0/2= No of animals exhibiting toxicity /No of animals tested. It is filed as organism-based. More on the design: dose 300 mg/kg. The following applies: in vivo, ip.
The subject of data set [22] is Rattus norvegicus. The data set can be described thus: Anticonvulsant activity after oral administration of 50 mg/kg dose after 2 hr in rats; ++ means 50% of the animal is protected. It is filed as functional, organism-based. More on the design: dose 50 mg/kg. The method in brief:
as §1

Data set [23] has as its system Rattus norvegicus. As to the kind of experiment: Anticonvulsant activity after oral administration of 100 mg/kg dose after 15 min in rats;+means 25% of the animals protected. It is filed as functional, organism-based. More on the design: dose 100 mg/kg. The method in brief: as §1
Data set [24] has as its system Mus musculus. As to the kind of experiment: Anti convulsant activity administered intra peritoneally to mouse at maximal electroshock test at 4 hr after the drug administered with dose of 100 mg/kg; 0/3= No of animals protected /No of animals tested. The class given is functional.
For data set [25], the system named is Rattus norvegicus. The data set can be described thus: Anticonvulsant activity after oral administration of 50 mg/kg dose after 4 hr in rats;+ means 25% of the animals protected. It is filed as functional, organism-based. More on the design: dose 50 mg/kg. The method in brief: (§2)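 Rats dosed orally with compound dissolved or suspended in 0.5% methylcellulose (0.04 mL per 10 g body weight). Anticonvulsant protection (MES or scMet) and toxicity scored at 15 min, 30 min, 1 h, 2 h and 4 h after dosing. Graded in steps of 25% of animals protected or showing toxicity.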

Data set [26] in a line: Anti convulsant activity administered intra peritoneally to mouse for toxicity at 4 hr with dose of 100 mg/kg; 1/4= No of animals exhibiting toxicity /No of animals tested. The note with it: in vivo, ip. It is filed as organism-based. Also on record: dose 100 mg/kg.
Data set [27] concerns Rattus norvegicus. The data set can be described thus: Anticonvulsant activity after oral administration of 50 mg/kg dose after 1 hr in rats; +means25% of animals protected. The class given is functional, organism-based. Also on record: dose 50 mg/kg. The method in brief: as §1
In data set [28] the test system is Rattus norvegicus. The data set can be described thus: Anticonvulsant activity after oral administration of 50 mg/kg dose after 2 hr in rats; ++ means 50% of animals protected. Also on record: dose 50 mg/kg. The class given is functional, organism-based. The method in brief:
as §1

Data set [29] has as its system Rattus norvegicus. The data set can be described thus: Anticonvulsant activity after oral administration of 50 mg/kg dose after 30 min in rats; +means 25% of animal protected. It is filed as functional, organism-based. Also on record: dose 50 mg/kg. The method in brief: as §2
Data set [30] relates to Rattus norvegicus. As to the kind of experiment: Anticonvulsant activity after oral administration of 50 mg/kg dose after 30 min in rats; + means 25% of animals protected. Also on record: dose 50 mg/kg. The class given is functional, organism-based. The method in brief:
as §1

For data set [31], the system named is Mus musculus. The data set can be described thus: Anti convulsant activity administered intra peritoneally to mouse at maximal electroshock test at 4 hr after the drug administered with dose of 300 mg/kg; 0/1= No of animals protected /No of animals tested. It is filed as functional.
The subject of data set [32] is Rattus norvegicus. The data set can be described thus: Anticonvulsant activity after oral administration of 50 mg/kg dose after 4 hr in rats; + means 25% of the animal protected. It is filed as functional, organism-based. Also on record: dose 50 mg/kg. The method in brief: as §2
Data set [33] in a line: Anti convulsant activity administered intra peritoneally to mouse for toxicity at 0.5 hr with dose of 100 mg/kg; 0/8= No of animals exhibiting toxicity /No of animals tested. The class given is organism-based. Also on record: dose 100 mg/kg. The note with it: in vivo, ip.
For data set [34], the system named is Mus musculus. As to the kind of experiment: Anticonvulsant activity administered intra peritoneally to mouse at subcutaneous metrazol test. The class given is functional. The following applies: sc.
The subject of data set [35] is Rattus norvegicus. The data set can be described thus: Anticonvulsant activity administered orally to rat at subcutaneous metrazol test. The class given is functional.
The test system of data set [36] is Mus musculus. The data set can be described thus: Anticonvulsant activity administered intra peritoneally to mouse for protective index of subcutaneous metrazol test. The class given is functional.
The test system of data set [37] is Rattus norvegicus. As to the kind of experiment: Anticonvulsant activity administered orally to rat for protective index of subcutaneous metrazol test. It is filed as functional.

As for `CNC(=O)NC(=O)C1C(C)(C)C1(C)C`, the Activity is 0 in the data set with Mus musculus [1]; 0 in the data set on Mus musculus [3]; 25% of the animal protected in the data set on Rattus norvegicus [5]; 0 with Mus musculus [6]; 25% of the animal protected in the data set with Rattus norvegicus [8]; 1 in the data set on Mus musculus [9]. Moreover, the Activity was 0 with Mus musculus [10]; 0 with Mus musculus [12]; 0 with Mus musculus [14]; 0 in the data set on Mus musculus [15]; 1 in the data set with Mus musculus [16]; 25% of the animal protected in the data set with Rattus norvegicus [17]. The Activity is given as 0 with Mus musculus [18]; 0 with Mus musculus [19]; 25% of the animal protected with Rattus norvegicus [20]; 25% of the animal protected with Rattus norvegicus [22]; 0 with Mus musculus [24]; 25% of the animal protected in the data set on Rattus norvegicus [25]. For the same compound, the Toxicity in [2] is recorded as 1; in data set [4] it was 0; in data set [7] it was 4; in [11], 0; in data set [13] it was 0; in data set [21], 0. Moreover, in the data set with Rattus norvegicus [23], the “Anticonvulsant Activity” value is given as 25% of the animals protected.

With `CC1(C)C(C(=O)NC2CC2)C1(C)C`, the Activity is recorded as 0 with Mus musculus [1]; 25% of animal protected in the data set on Rattus norvegicus [27]; 25% of animal protected with Rattus norvegicus [28]; 0 in the data set with Mus musculus [3]; 0 with Mus musculus [6]; 25% of animal protected in the data set on Rattus norvegicus [29]. In addition, the Activity in the data set on Mus musculus [9] is reported as 1; in the data set with Mus musculus [10] it was 0; in the data set with Rattus norvegicus [30], 25% of animal protected; in the data set with Mus musculus [12], 0; in the data set on Mus musculus [31], 0; with Mus musculus [14], 0. Further, the Activity is 0 in the data set on Mus musculus [15]; 25% of animal protected in the data set on Rattus norvegicus [32]; 0 in the data set on Mus musculus [18]; 0 with Mus musculus [19]; 0 in the data set on Mus musculus [24]. Further, the Toxicity is 1 in [26]; 4 in data set [7]; 0 in [11]; 0 in data set [13]; 0 in [33]; 0 in [21].

Regarding `CCCC(CCC)C(=O)O` [VALPROIC ACID], the results for the ED50 in the data set with Mus musculus [34] and in the data set on Rattus norvegicus [35] were 220 mg/kg and 646 mg/kg, respectively.

For the compound `CC1(C)C(C(N)=O)C1(C)C`, the results for the Activity with Mus musculus [36] and in the data set on Rattus norvegicus [37] were 1.7 and 7.3, respectively.

Values taken from ChEMBL document CHEMBL1138683 (J Med Chem, 2004).
